Test results as given in ChEMBL document CHEMBL4513216, “Probing the Open Global Health Chemical Diversity Library for Multistage-Active Starting Points for Next-Generation Antimalarials” (ACS Infect Dis, 2020).

Test: Toxicity liver stage against HepG2, at 10uM
Type: cell-based
Parameters: test concentration 10 uM, cell line HepG2-A16-CD81EGFP
Settings: human, HepG2-A16-CD81EGFP cells; read-out: INHIBITION
Procedure, shortened: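 Uninfected HepG2-A16-CD81EGFP cells, 3 × 10^3 per well, 1536-well, plated on prespotted compound at 10 μM final, parasite-free screening media added to match infected plates; puromycin 10 μM positive, DMSO 0.5% negative; run in parallel with 48 h PbLuc assay at 37 °C, 5% CO2; viability by CellTiter-Glo luminescence, normalized to controls.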

SMILES	cytotoxicity at 10 µM [%]
CCCSCC(=O)N1CCN(c2ccc(C)cc2)CC1C (configuration not stated)	-165
N#Cc1cccc(-c2ncnn2CC2(O)CCCCC2)c1	8.83
O=c1c(Cc2ccccc2)c(O)ccn1CCc1ccccc1	10.3
CCCC(=O)N1CCC(c2ncc3c(n2)CCNC3)CC1	-23.1
CNC(=O)CN1CCOCC2(CCCN(Cc3ccc(F)cc3)C2)C1 (configuration not stated)	6.88
O=C(c1cc(C2CCCCN2CCO)n[nH]1)N1CCOCC1 (configuration not stated)	-24.5
COc1ccccc1C(=O)N1CCC(Oc2ccc(C#N)cn2)CC1	5.54
N#CCCCOc1cccc(CN2CCCC2c2ccc[nH]2)c1 (configuration not stated)	-14.5
Cc1nc(C)n(CC2CCCN(CC(=O)Nc3cccnc3)C2)n1 (configuration not stated)	-4.84
Cc1nc(COc2ccc(OCC(N)=O)cc2)oc1C	4.68
CC(C)c1nc(Cn2cncn2)n(-c2ccccn2)n1	-1.03
COc1ccccc1C1CCN(c2ccc3cc[nH]c3n2)CC1	-6.78
CN(Cc1nccn1C)C1CCCN(CCCc2ccccc2)C1 (configuration not stated)	1.17
Cc1noc(C)c1CN(C)C(=O)NC(C)c1cccs1 (configuration not stated)	1.41
CC[C@@]1(O)CCN(C(=O)c2ccc(SC)cc2)C[C@H]1O	-17.5
CO[C@@H]1CC[C@H]2[C@H]1OCCN2Cc1ccccn1	1.06
Cc1nnc2n1CCN(Cc1nc3ccccc3o1)C2	-6.48
CCN(C)Cc1cccc(CNC(=O)CSCc2ccncc2)c1	4.31
Cc1ccsc1CN(CCCN(C)C)Cc1ccccn1	-4.11
Cc1cc(-c2cnc(C)nc2CN(C)C(=O)c2ccccn2)on1	7.95
Cc1nc(CN2CCCC(Cn3cc(CCO)nn3)C2)c[nH]1 (configuration not stated)	-21.1
CC(NC(=O)NCCn1ccnc1)c1ccc2c(c1)OCCO2 (configuration not stated)	-9.44
O=S(=O)(c1cccnc1)N1C[C@H]2CCC[C@@]2(COc2ccccn2)C1	7.05

SMILES	cytotoxicity at 10 µM [%]
O=C(c1ccno1)N1C[C@@H](F)[C@@H](OCc2nc3ccccc3o2)C1	7.61
COC(C)(C)C(=O)N1CCC(c2cc(CN(C)C)n(C)n2)CC1	0.748
Cc1noc(C)c1CCC(=O)N1CCCC(n2cccn2)C1 (configuration not stated)	-7.81
CN(Cc1ccccc1)c1ncccc1CNC1CCCC1	-8.8
Cc1cc2cc(CNC3CCN(S(C)(=O)=O)CC3)oc2cc1C	-0.779
COC(=O)Cn1c(=O)[nH]c2cn(-c3cccc(Cl)c3)c(=O)n21	-1.39
Cc1cnn(CCNCc2cc(C#N)ccc2F)c1	-10.1
O=C(c1ccc(-c2cccs2)cc1F)N1CCN(CCO)CC1	-47.3
CN1CCN(c2ncc(CNCCCc3cccc(F)c3)cn2)CC1	-13.2
Cc1nn(C)c(N(C)C)c1CNCC(O)COc1ccc(F)cc1 (configuration not stated)	0.769
CC1c2cccn2CCN1C(=O)CCc1nc(-c2ccccc2)no1 (configuration not stated)	0.45
CCc1ccc(C(=O)O)cc1S(=O)(=O)N(C)c1cccc(C)c1	-8.2
CS(=O)(=O)NC1CCN(C(=O)c2[nH]c3ccc(Cl)cc3c2Cl)CC1	16.3
N#Cc1nccnc1N1CCC(CSc2ccccc2)C1 (configuration not stated)	0.957
COc1ccnc(N(C)Cc2ccccc2O)n1	2.29
Cc1cnn(-c2ccc(S(=O)(=O)N(C)CC(C)(CO)CO)cc2F)c1	12.5
COc1cccc(C(=O)N2CCCC(CNS(C)(=O)=O)C2)c1 (configuration not stated)	-17.9
Cn1ccc(C(=O)N2CCC(c3cc(CCO)n(C)n3)C2)n1 (configuration not stated)	-3.69
CC(=O)NCCCSC1CCN(c2ccccc2F)C1=O (configuration not stated)	-2.45
COc1ccc(C(=O)N(C)Cc2cc(C)on2)c(F)c1	-5.2
Cc1cccnc1CC(C)N(C)Cc1cccs1 (configuration not stated)	-12.4
COc1ccccc1CN(C)C(=O)CN1C(=O)OC[C@@H]1c1ccccc1	-43.6
COc1ccc(CNCC2CNc3cc(C)nn3C2)cn1 (configuration not stated)	-16.5

SMILES	cytotoxicity at 10 µM [%]
NS(=O)(=O)CCNC(=O)C1(c2ccc(Br)cc2)CC1	-4.69
O=C(NCCNc1ncccn1)N1CCN(c2nccs2)CC1	-13.8
CC(O)CNC(=O)Nc1ccc(Br)cc1Br (configuration not stated)	-1.45
C1CCCN(c2nc(C3CC3)no2)CC1	-5.59
O=c1cc(Cn2cncn2)nc2n1CCCN(CC1CC1)C2	-2.65
O=C(CNc1ccccc1Cl)Nc1cc(-n2cnnn2)ccc1F	-4.38
CC(Cn1cccn1)NCc1csc(-c2ccc3c(c2)OCO3)n1 (configuration not stated)	-26
CCCN(CCC)CCNc1c(-c2ccccc2)c(=O)c1=O	-82.1
CC(NC(=O)CCCc1ccc(Cl)cc1)c1n[nH]c(=O)[nH]1 (configuration not stated)	3.26
COc1ccc(C(C(=O)O)N(C)Cc2c(C)nn(C)c2C)c(C)c1 (configuration not stated)	7.47
CC(C)c1nnc(NC(=O)C2CSCN2C(=O)C2CCC2)s1 (configuration not stated)	5.04
O=C(NCc1ccc(Cl)cc1)N1CCN(CC(O)C2CC2)CC1 (configuration not stated)	8.66
Cc1cc(C)n(-c2ccc(C(C)NS(=O)(=O)CCCS(C)(=O)=O)cc2)n1 (configuration not stated)	7.04
CCc1cnc(N2CC3(CCN(Cc4ccsc4)C3)C2)nc1	2.98
Cc1ncsc1CCN1CCC(N(C)Cc2ncc(C(C)C)o2)C1 (configuration not stated)	-7.49
CCCc1nc(CN(CC)Cc2ccoc2)no1	-2.52
CC(C)N(C)C(=O)CN1C(=O)OC[C@@H]1c1ccccc1	-47.7
CC(=O)c1cccc(NC(=O)c2cnc(N3CCN(C)CC3)nc2C)c1	4.28
CC(SCCNS(=O)(=O)c1cnn(C)c1)c1cccs1 (configuration not stated)	12.9
Cc1ccc(-c2cc(C(=O)NCCCc3csc(N)n3)[nH]n2)s1	81.7
Cc1n[nH]c(=O)c2c(NC(=O)CN3CCOCC3C)oc(C)c12 (configuration not stated)	-0.219
O=C(CCc1cnn(-c2ccccc2)c1)N1CCCC(n2cccn2)C1 (configuration not stated)	2.1
Cc1ccccc1C1(C(=O)NCCN2CCCC2)CCOCC1	-7.54

SMILES	cytotoxicity at 10 µM [%]
CCn1nccc1CN(C)c1nc(N)nc2c1nc(C)n2C	-4.83
CCN(CCC(=O)NC1CC1)Cc1ccc(Cl)s1	3.88
CCCc1nc(N[C@H]2COC[C@@H]2N2CCCCC2)c2cnn(C)c2n1	0.727
O=C(NCc1ccc(F)cc1)N1CCC(C2OCCO2)CC1	-2.39
Cc1nc(C2(O)CCCNCC2)sc1CCOc1ccccc1Cl (configuration not stated)	-28.1
CCc1nnc2n1CCN(c1nc3ccccc3o1)C2	2.11
Cn1nc(COCC2CC2)c2c1CCN(C(=O)c1ccno1)C2	6.8
O=C1NCC2(CCCN(C(=O)c3c[nH]nc3C3CCCCC3)C2)O1 (configuration not stated)	8.72
O=C(COCc1ccccc1)N1CCN(Cc2ccccc2F)C(=O)C1	-3.19
CNc1nc(CNC(=O)Nc2cccc(-c3nnco3)c2)cs1	-5.26
O=C(N[C@@H]1CN(C2CCCC2)C[C@@H]2CCCO[C@@H]21)c1cnccn1	-1.58
COc1cc(Cl)c(C)cc1NC(=O)CCNc1ccc(C#N)cn1	0.423
CN(CC(F)F)C(=O)c1cn(-c2ccc(Br)cc2)cn1	1.73
Cc1cccc(-c2cc(C(=O)O)sn2)c1	-0.475
COCCN1CCN(CC2(O)CCCCC2)CC1	7.04
Cc1ccc(C(=O)N(C2CC2)C2CC(=O)NC2=O)cc1F (configuration not stated)	-7.33
CCNC(=O)CCCC(=O)N1CCc2cc(Cl)cc(Cl)c2C1	-15.1
O=c1c(C(F)(F)F)cccn1Cc1nnc(-c2cccnc2)o1	-2.93
COc1ccc(F)c(CN2CCCC(O)(CNCC(C)(C)C)C2=O)c1 (configuration not stated)	12.2
CNc1ncc(-c2ccc(NC(=O)[C@@H]3CCCCN3)cc2)cn1	-7.66
COc1ccc(-n2ncc(C(C)NCc3cnc(SC)nc3)c2C)cc1 (configuration not stated)	0.423
O=C(c1ccoc1)N1CCC2(CC1)C(=O)N(CC1CC1)c1ccccc12	10.7
Cc1nc(CN2CCC23CCN(Cc2ccco2)CC3)cs1	-114

SMILES	cytotoxicity at 10 µM [%]
CC(CO)N1CCN(C(=O)OC(C)(C)C)CC1 (configuration not stated)	-7.85
CC(C)[C@H]1CN(CC2CCC2)C[C@@H]1NC(=O)c1ccc(=O)[nH]c1	-7.85
COCCN1C(=O)CCC12CCC(NC(=O)c1cnccn1)CC2 (configuration not stated)	-6.19
COCCCSc1ccc(NCc2cscn2)cc1	6.43
O=C(c1ccsc1)N1CC[C@H]2C[C@@H](c3nnc(C4CC4)o3)O[C@@H]2C1	-7.36
CC(C)(C)CC(=O)NC[C@H]1OC[C@@H](NC2CCC(F)(F)CC2)[C@@H]1O	-1.23
O=C(c1cnc(COc2ccccc2)nc1O)N1CCC(F)(F)CC1	-3.11
c1cnn(CC2CN(CCc3ccncc3)CCO2)c1 (configuration not stated)	2.74
CC(C)(C)n1cc(C(=O)N2CCN(Cc3ccccc3F)CC2)cn1	10.6
CC(C(=O)N1CCC(Nc2cccnn2)CC1)n1cccn1 (configuration not stated)	-9.17
COc1cccc2c1OCC(CNC(=O)CN(C)C1CCCC1)C2 (configuration not stated)	-147
N[C@H]1CN(C(=O)Cc2ccc(Cl)c(Cl)c2)C[C@@H]1C1CC1	-14.4
O=C(c1cnc2ccccc2c1)N1CCC2(CCN2c2ncccn2)C1 (configuration not stated)	-122
COCC(=O)N1CCC(c2cccc(Cc3ccc(F)cc3)n2)CC1	10.3
O=C(c1cccc(C(F)(F)F)c1)N1CC(=O)N(C2CCC2)CC(O)C1 (configuration not stated)	-3.16
CC(C)[C@@H]1CN(c2ncc(F)cn2)C[C@H]1NS(=O)(=O)N(C)C	14
CCc1nnc2n1CCN(C(C(=O)N(CC)CC)c1ccccc1)C2 (configuration not stated)	-0.77
CN(C)[C@H]1CCCCN(C(=O)c2cccc(N3CCS(=O)(=O)CC3)c2)C1	2.45
O=C(C1CCCO1)N1CCCn2c(nnc2Cn2cccn2)C1 (configuration not stated)	16.6
Cn1ccc(C(=O)N2CCC(Cc3cccc4ncccc34)C2)n1 (configuration not stated)	-4.83
